Seven compounds from ChEMBL document CHEMBL1148723, “Structure-based rational design of beta-hairpin peptides from discontinuous epitopes of cluster of differentiation 2 (CD2) protein to modulate cell adhesion interaction” (J Med Chem, 2007) can be followed below.

One may read the inhibition as the change of the read-out against control, counted positive when it falls.

In test [1] the test system is Jurkat. In words: Inhibition of CD2-CD58 interaction assessed as inhibition of adhesion between Jurkat cells and Caco-2 cells. Format: cell-based. The note with it: Homo sapiens, dose or concentration not given here. The essentials:
(§1)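 Lymphocyte–epithelial adhesion: peptide added to confluent Caco-2 monolayer (hCD58), then BCECF-labelled Jurkat cells (hCD2). 45 min at 37 °C, nonadherent cells washed off with PBS, bound Jurkat cells lysed with Triton X-100, lysate fluorescence read. Result expressed as % inhibition versus untreated, mean of three independent experiments.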

For test [2], the system named is Erythrocyte. Kind of test: Inhibition of CD2-CD58 interaction assessed as inhibition of E-rosette formation between Jurkat cells and sheep RBCs at 200 uM. More on the design: Activity: scale not given: the % may be the effect or the level left. It counts as cell-based. The essentials:
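E-rosetting: test peptide added first to AET-treated sheep red blood cells (CD58-expressing), then an equal amount of Jurkat T cells (CD2-expressing). Cells with five or more bound SRBCs scored as rosettes. Read-out is % inhibition of rosette formation versus untreated cells, mean of three independent experiments; anti-CD58 antibody as positive control.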

In test [3] the test system is Jurkat. In words: Inhibition of CD2-CD58 interaction assessed as inhibition of adhesion between Jurkat cells and Caco-2 cells at 90 uM. Format: cell-based. The note with it: Homo sapiens. A digest of the protocol: as §1
In test [4] the test system is Jurkat (Homo sapiens). Kind of test: Inhibition of ICAM1-LFA1 mediated adhesion in Jurkat cells.

Activity calls are given as the source filed them. The calls are words filed in the database; no cut-off is given here. Peptide text beside a SMILES is read from it.

Turning to `CC[C@H](C)[C@H](N)C(=O)N[C@@H](CC(=O)O)C(=O)N[C@@H](CC(=O)O)C(=O)N[C@H](C(=O)N[C@@H](CCCCN)C(=O)N[C@@H](Cc1c[nH]c2ccccc12)C(=O)N[C@@H](CCC(=O)O)C(=O)N[C@@H](CCCCN)C(=O)N[C@H](C(=O)N[C@@H](CO)C(=O)N[C@H](C(=O)N[C@@H](Cc1ccc(O)cc1)C(=O)N[C@@H](CC(=O)O)C(=O)N[C@H](C(=O)O)[C@@H](C)O)[C@@H](C)CC)C(C)C)[C@@H](C)CC` (H-IDDIKWEKVSIYDT-OH), in test [1], the inhibition came to 30%.
`CC[C@H](C)[C@@H]1NC(=O)[C@H](CC(=O)O)NC(=O)[C@H](CC(=O)O)NC(=O)[C@H](N)C(C)(C)SSC[C@@H](C(=O)O)NC(=O)[C@H](CC(=O)O)NC(=O)[C@H](Cc2ccc(O)cc2)NC(=O)[C@H]([C@@H](C)CC)NC(=O)[C@H](CO)NC(=O)[C@H](C(C)C)NC(=O)[C@H](Cc2c[nH]c3ccccc23)NC(=O)[C@H](CCCCN)NC1=O`: the inhibition in test [2] was 30%.
Still for that read-out and setting: the value for `CC[C@H](C)[C@@H]1NC(=O)[C@H](CC(=O)O)NC(=O)[C@H](CC(=O)O)NC(=O)[C@H]([C@@H](C)CC)NC(=O)[C@H](CCCCN)NC(=O)[C@H](N)C(C)(C)SSC[C@H](C(=O)O)NC(=O)[C@H](CO)NC(=O)[C@H]([C@@H](C)CC)NC(=O)[C@H](Cc2ccc(O)cc2)NC(=O)[C@H](CC(=O)O)NC(=O)[C@H]([C@@H](C)O)NC(=O)[C@H](CCCCN)NC(=O)[C@H](CC(=O)O)NC1=O` was 25%.
As for `CC[C@H](C)[C@@H]1NC(=O)[C@H](CCCCN)NC(=O)[C@H](N)C(C)(C)SSC[C@H](C(=O)O)NC(=O)[C@H](CO)NC(=O)[C@H]([C@@H](C)CC)NC(=O)[C@H](Cc2ccc(O)cc2)NC(=O)[C@H](CC(=O)O)NC(=O)[C@H]([C@@H](C)O)NC(=O)[C@H]([C@@H](C)CC)NC(=O)[C@H](CC(=O)O)NC(=O)[C@H](CC(=O)O)NC1=O`, the Activity in test [2] was found to be 45%. The inhibition in test [3] was determined as 60%. In addition, the result in test [4] was inactive.
Consider `CC[C@H](C)[C@@H]1NC(=O)[C@H](CC(=O)O)NC(=O)[C@H](CC(=O)O)NC(=O)[C@H](N)C(C)(C)SSC[C@H](C(=O)O)NC(=O)[C@H](CC(=O)O)NC(=O)[C@H](Cc2ccc(O)cc2)NC(=O)[C@H]([C@@H](C)CC)NC(=O)[C@H](CO)NC(=O)[C@H](C(C)C)NC(=O)[C@H](CCCCN)NC(=O)[C@H](CCC(=O)O)NC(=O)[C@H](Cc2c[nH]c3ccccc23)NC(=O)[C@H](CCCCN)NC1=O`, for which the inhibition in test [2] worked out at 40%; in test [3], 50%. Further, the result in test [4] was inactive.
Regarding `CC[C@H](C)[C@H](NC(=O)[C@H](CCCCN)NC(=O)[C@@H](N)Cc1c[nH]c2ccccc12)C(=O)N[C@@H](CC(=O)O)C(=O)N[C@@H](CC(=O)O)C(=O)N[C@H](C(=O)N[C@H](C(=O)N[C@@H](CC(=O)O)C(=O)N[C@@H](Cc1ccc(O)cc1)C(=O)N[C@H](C(=O)N[C@@H](CO)C(=O)N[C@H](C(=O)O)C(C)C)[C@@H](C)CC)[C@@H](C)O)[C@@H](C)CC` (H-WKIDDITDYISV-OH), the inhibition in test [2] stood at 35%.
In the case of `CC[C@H](C)[C@H](NC(=O)[C@H](CC(=O)O)NC(=O)[C@H](CC(=O)O)NC(=O)[C@@H](NC(=O)[C@H](CCCCN)NC(=O)[C@@H](N)Cc1c[nH]c2ccccc12)[C@@H](C)CC)C(=O)N[C@@H](CC(=O)O)C(=O)N[C@@H](CCCCN)C(=O)N[C@H](C(=O)N[C@@H](CC(=O)O)C(=O)N[C@@H](Cc1ccc(O)cc1)C(=O)N[C@H](C(=O)N[C@@H](CO)C(=O)N[C@H](C(=O)O)C(C)C)[C@@H](C)CC)[C@@H](C)O` (H-WKIDDIDKTDYISV-OH), the inhibition in test [2] was determined as 15%.
